Consider 3 compounds from ChEMBL document CHEMBL4196023, “Cyclic peptide inhibitors of lysine-specific demethylase 1 with improved potency identified by alanine scanning mutagenesis” (Eur J Med Chem, 2018).

Assay [1] deals with MCF7. Briefly: Antiproliferative activity against human MCF7 cells after 72 hrs by MTS assay. The assay is classed as functional, cell-based. To be noted: MCF7, 72 h. (Tetrazolium assays rely on reduction of a dye to a coloured formazan, in cell work by metabolically active cells.)
Assay [2] concerns Calu-6. The experiment in a line: Antiproliferative activity against human Calu6 cells after 72 hrs by MTS assay. It counts as functional, cell-based. To be noted: Calu-6, 72 h.
Assay [3] has as its system K562. Briefly: Antiproliferative activity against human K562 cells after 72 hrs by MTS assay. The assay is classed as functional, cell-based. To be noted: K562, 72 h.
In assay [4] the target is Lysine-specific histone demethylase 1A (Homo sapiens) (UniProt O60341). Briefly: Inhibition of LSD1 in human K562 cells assessed as increase in H3K4me2 expression at 10 uM after 48 hrs by Western lot analysis relative to control. It counts as cell-based.
Assay [5] has the same target. Briefly: Inhibition of LSD1 in human NCI-H526 cells assessed as increase in H3K4me2 marks at promoter of IGFBP2 at 100 uM after 48 hrs by ChIP-qPCr method. The assay is classed as cell-based. The essentials: (§1)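 NCI-H526 small cell lung carcinoma cells treated 48 h at 100 µM alongside an untreated control. Cells formaldehyde cross-linked, nuclei sonicated and chromatin enzymatically digested. IP with H3K4me2 antibody (normal rabbit IgG as negative control) on protein G magnetic beads. Purified DNA quantified by TaqMan qPCR at promoter regions; fold change by comparative CT (Livak). SD from three qPCR wells.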

The target is the same in assay [6]. Briefly: Inhibition of LSD1 in human NCI-H526 cells assessed as increase in H3K4me2 marks at promoter of FEZ1 at 100 uM after 48 hrs by ChIP-qPCr method. It counts as cell-based. The essentials: as §1
Assay [7] shares this target. The experiment in a line: Inhibition of LSD1 in human K562 cells assessed as increase in H3K4me2 expression after 48 hrs by Western lot analysis.
Assay [8] shares this target. Briefly: Inhibition of LSD1 in human Calu6 cells assessed as increase in H3K4me2 expression at 10 uM after 48 hrs by Western lot analysis relative to control. The assay is classed as cell-based.
The subject of assay [9] is Calu-6. Briefly: Inhibition of cell proliferation in human Calu6 cells at 50 uM after 72 hrs by MTS assay relative to control. The assay is classed as functional. As to conditions: Calu-6, 72 h.
The test system of assay [10] is K562. Briefly: Antiproliferative activity against human K562 cells assessed as cell death at 50 uM after 72 hrs by MTS assay relative to control. The assay is classed as functional.

The source made the active and inactive calls. The calls are words filed in the database; no cut-off is given here. Positions of bridges follow the written chain, without caps; N, C: chain ends. Residues, ends and D or L forms follow the SMILES beside them. *: point of attachment. Decanoyl = CCCCCCCCCC(=O)*

In general, IC50 refers to the midpoint of a concentration-inhibition curve. Read a high IC50 as weaker potency. As usually defined, the inhibition is the relative decrease from the control value, in per cent. On to `CCCCCCCCCC(=O)NCCCC[C@H](NC(=O)[C@H](C)NC(=O)[C@H](CC(C)C)NC(=O)[C@H](CCC(N)=O)NC(=O)[C@H](CCCCN)NC(=O)[C@H](CCCNC(=N)N)NC(=O)[C@@H]1CCCN1C(=O)[C@H](C)NC(=O)[C@H](CCCCN)NC(=O)CNC(=O)CNC(=O)[C@@H](NC(=O)[C@@H]1CCC(=O)NCCCC[C@H](NC(=O)[C@H](CCSC)NC(=O)[C@H](C)NC(=O)[C@H](CCCNC(=N)N)NC(=O)[C@H](C)N)C(=O)N[C@@H]([C@@H](C)O)C(=O)N[C@@H](C)C(=O)N[C@@H](CCCNC(=N)N)C(=O)N[C@@H](CCCCN)C(=O)N1)[C@@H](C)O)C(N)=O` (H-ARAMKTARKETGGKAPRKQLAK(Decanoyl)-NH2; lactam 5-10), for which the IC50 is 28.1 µM in assay [1], 40.2 µM in [2] and 95.1 µM in assay [3]. Further, the fold change (FC) in [4] is 2 to 17. The inhibition entry in assay [5] and in [6] was “Active” throughout. In addition, the inhibition result in assay [7] was “Dose-dependent effect”.
Regarding `CCCCCCCCCC(=O)NCCCC[C@H](NC(=O)[C@H](C)NC(=O)[C@H](CC(C)C)NC(=O)[C@H](CCC(N)=O)NC(=O)[C@H](CCCCN)NC(=O)[C@H](CCCNC(=N)N)NC(=O)[C@@H]1CCCN1C(=O)[C@H](C)NC(=O)[C@H](CCCCN)NC(=O)CNC(=O)CNC(=O)[C@@H](NC(=O)[C@@H]1CCC(=O)NCCCC[C@H](NC(=O)[C@H](CCSC)NC(=O)[C@@H](NC(=O)[C@H](CCCNC(=N)N)NC(=O)[C@H](C)N)[C@@H](C)O)C(=O)N[C@@H]([C@@H](C)O)C(=O)N[C@@H](C)C(=O)N[C@@H](CCCNC(=N)N)C(=O)N[C@@H](CCCCN)C(=O)N1)[C@@H](C)O)C(N)=O`, the results for the IC50 in [1] and in assay [2] were 36.1 µM and 92.4 µM, respectively. For the same compound, the fold change (FC) in assay [4] is 17.6. The outcome in [8] was inactive. The inhibition result in assay [5] and in assay [6] was “Active” throughout.
For the compound `N=C(NCCCNCCCCCCCNCCCNC(=N)NC(=N)NCCC(c1ccccc1)c1ccccc1)NC(=N)NCCC(c1ccccc1)c1ccccc1`, the IC50 was 2.5 to 5.1 µM in assay [1], 1.6 to 6.3 µM in [2] and 4.3 µM in assay [3]. The compound further displayed an inhibition at 50 µM in [9] of 83%. Besides, the Activity in [10] is given as 88%. For the same compound, the fold change (FC) in assay [4] is 2 to 17.
